Test results taken from the EternaBench riboswitch data.

System: MS2 coat protein
Assay: apparent Kd, MS2 coat protein; higher = weaker binding; RNA-MaP array; FMN 200 µM where present
Procedure, shortened: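 Apparent Kd: the median of filtered binding-curve fits from single clusters. Designs were transcribed on Illumina sequencing-chip clusters by stalled E. coli RNA polymerase and titrated with SNAP-549-labelled MS2 coat protein from 0.7 or 1.5 nM, doubling to 3 µM, in 100 mM Tris-HCl pH 7.5, 80 mM KCl, 4 mM MgCl2, BSA, DTT, yeast tRNA and Tween-20. Each series ran without and then with constant ligand, and green signal was normalised to red-channel RNA signal and control-cluster median Fmax.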

[1] = designed as: OFF switch for flavin mononucleotide, no ligand
[2] = ligand present: flavin mononucleotide, designed as: OFF switch for flavin mononucleotide
[3] = designed as: ON switch for flavin mononucleotide, no ligand
[4] = ligand present: flavin mononucleotide, designed as: ON switch for flavin mononucleotide

Sequence | apparent Kd [1] | apparent Kd [2] | apparent Kd [3] | apparent Kd [4]
GAUUAACAUGAGGAUCACCCAUGUGAGGAUAUGGACUGGCUCACUUUCCGAUUCGAGUCUAGAAGGCGCAUCUU | 32.8 nM | 35.2 nM |  | 
UGGUAACAUGAGGAUCACCCAUGUCAAGAGAAUCAAGGAUAUGGUAAGUAAUAAGAGAAUCUAGAAGGUGAAGUUG |  |  | 96.2 nM | 69.1 nM
AUGCUAUACGAAGGAUAUGGUUACAUGAGGAUCACCCAUGUAUUUUUUGUGAUCUUGUUUAAGUUCCAGAAGGUCGUAUAGCUA | 486 nM | 617 nM |  | 
AAAACGCAAGGAUAUACAUGAGGAUCACCCAUGUAGACAAUAUAAAGGGUCUCACCAUGUAGAAGGUGCUACCC | 21.3 nM | 16.5 nM |  | 
ACAAGUUUGUAGAAGGACGACUAAUUUGUAUUCGUAGGAUAUACUAUUUACAUGAGGAUCACCCAUGUUUUUAUGGAACAAUGU | 11.9 nM | 16.2 nM |  | 
GAAAAGCGAGGAUAUACAUGAGGAUCACCCAUGUGUUGGGUGCGUUGGCUAGUCGUCUGUAGAAGGCGCACAAA | 904 nM | 466 nM |  | 
GUAGCAUUCUGAGGAUAUCCAUACCGGAAACGGACAUGAGGAUCACCCAUGUGGCGAAAGCCUUGGGAGAAGGCAGUAUGCUAC |  |  | 4.87 nM | 4.34 nM
CCGGAUAUGCAGGAUAUCGUAUCGGAGACGAUACGAGAAGGGUAUACAUGAGGAUCACCCAUGUGUCCUACCGG | 26.4 nM | 32.1 nM |  | 
AGUCGGAGCAGAGGAUAUACAUGAGGAUCACCCAUGUAAAUGAAUGAAGCCUGGAAACAGGCAAUGUAGAAGGCUGCUCCGACA | 17.6 nM | 54.2 nM |  | 
CCUCUACAUGAGGAUCACCCAUGUGAGGAUAUAUGCCCAUUACGCCAAGGGCGUGAUGAUAGAAGGCACAGGGU | 22.4 nM | 71.1 nM |  | 
CGCUCAAUUCAGAAGGAUAGAAUCAGAAGGCGUAACAUGAGGAUCACCCAUGUAUAGAAGUGUAACGAGGAUAUGAAUUGAGCG | 11.5 nM | 10.2 nM |  | 
UCAAGUAUGUAGGAUAUCGAUGUCUACGGACAUCGAGAAGGACGUACAUGAGGAUCACCCAUGUAACUUGCAUG | 464 nM | 188 nM |  | 
UUCGCUAAGGUGUAGCGAGGCUCGCAAGAAGGGUGAUGCACAUGAGGAUCACCCAUGUAAGCCUUACAGGAUAUUGCUUGCCGA |  |  | 509 nM | 40.7 nM
UCGUACUAGGGAGGAUAUGGGAAGAUACAUGAGGAUCACCCAUGUUUAAGAAUGCCGAGAGGCAACUAGAAGGCCCUAGUACCU |  |  | 391 nM | 19.1 nM
GCGGUACAUGAGGAUCACCCAUGUCAGGAUAUCCGCUGUUUGUUAAUAAGCAGGCGGUGGAGAAGGGACUUCGC | 32 nM | 33.1 nM |  | 
GGACGUCACAUUUACAUGAGGAUCACCCAUGUCUCUUGACAUGAGGAUAUGGAUCCUAAUUGGAUCCAGAAGGCAUGGACGUCC |  |  | 1130 nM | 153 nM
UUUUAGAGAGGAUAUAUAAAGUGAAACAUGAGGAUCACCCAUGUAAUUUUAUGGAUGUAAAUAGAAGGCUCAUUUA | 33.3 nM | 28.6 nM |  | 
UUGUUGUAUGUAGGAUAUGCAUGUUAUUAUUAUGCAGAAGGACAUGAGGAUCACCCAUGUGUAUUAUUAUUAUAUAUUAUAUAU | 20.9 nM | 23.3 nM |  | 
GCGUUGAACGAGAAGGCCAAUACAUGAGGAUCACCCAUGUUUAGAUGUUUUGGAGGAUAUCGUACGUCGUCUCAUGAGCAACGC | 6.68 nM | 7.92 nM |  | 

Sequence | apparent Kd [1] | apparent Kd [2] | apparent Kd [3] | apparent Kd [4]
UUUCCGCGAGGAUAUGCGGGUUGUGCUUUUCAUUUUUUAUAACAUGAGGAUCACCCAUGUAGAAGGUGCUUCUU | 186 nM | 166 nM |  | 
AUGCUUCACACAGGAUAUACAUGAGGAUCACCCAUGUGUCCAAAGUAGCCGACACGAGCUACGUCGUAGAAGGGUGUGAAGCAU | 18.8 nM | 87.3 nM |  | 
GCGUUGAUGUAGAAGGUACAUGAAUAUAUUUAAUACCUCAAGUAACAUGAGGAUCACCCAUGUAGUAAGGAUAUACAUGAACGC |  |  | 88.6 nM | 56.1 nM
CGUGCAAAUGUAGGAUAUGGUUAUCUAUGUCUAGUUACUAGACAUAGAUAACCAGAAGGACAUGAGGAUCACCCAUGUAGCACG | 6.7 nM | 21.6 nM |  | 
UAUUAAUACGAAGGAUAUGGUUACAUGAGGAUCACCCAUGUAUGUAUAUUGAUCUAGAUAUUUAACCAGAAGGUCGGGAGUAAA | 39 nM | 38.2 nM |  | 
GCUUUAUAGAUCCAUUUUAACAACAUGAGGAUCACCCAUGUGCAGGAUAUCGUUUGUUUUAUAUUCGAGAAGGGCAAAUUCAUC | 37.9 nM | 93.1 nM |  | 
GAAUAAUUGAUCCAAUUUUACAACAUGAGGAUCACCCAUGUGCAGGAUAUCGUGAAAGUUAAAUACGAGAAGGGCAAGAACUGU | 220 nM | 344 nM |  | 
CAGAAGUCAGGAUAUGCAUGGCGGGACUUGCGUCGUGGCGUGCAGAAGGGACAUGAGGAUCACCCAUGUGGAGC | 118 nM | 182 nM |  | 
UGUCCAUAGCAGAAGGACAUGAGGAUCACCCAUGUAAUAAAACAUCCAAAUGUAGGAUAUGCUAUGGACUAAGAGCGAAAGCUC | 28.9 nM | 606 nM |  | 
UUAGGACAAGCAGGAUAUGUAACAUGAGGAUCACCCAUGUUGAGACUUUGGCACUCCUACAUGCAGCAGAAGGGCUUCAAACCU | 29.7 nM | 66.4 nM |  | 
AGCAUGUGAGGAUAUGCGGACUCCAGUAAAUCUGAAGUCCAGUAGAAGGCACAUGAGGAUCACCCAUGUGAUAA | 92.9 nM | 112 nM |  | 
CUGUCCCAAGGAUAUACAUCAGUCCCAGGGUGCCGCAUAAGACAUGAGGAUCACCCAUGUAGAAGGUGGAGACC | 96.7 nM | 92.6 nM |  | 
GGUGCUGUGUAGAAGGCAGAUCUGAUUCAGAUCUGAGGAUAUACAUGAGGAUCACCCAUGUUAAGCACCAGCACGAGAGUGCAA | 5.8 nM | 8.54 nM |  | 
CCUCCCUGAGGAUAUCCAUCCUCAUACAUGAGGAUCACCCAUGUUCAUCCGUGGCUACCCGGAGAAGGCAGCUCUG | 321 nM | 290 nM |  | 
AGGAAGUGAGGAUAUGCAGUCGCUAGUAGACGCUAGCACUUGUAGAAGGCACAUGAGGAUCACCCAUGUUUAAA | 31.3 nM | 36.3 nM |  | 
GGGUCGUCAGGAUAUACAUGAGGAUCACCCAUGUGACCACACUUACCUAUCGCUCGCUGUAGAAGGGAUGAUGA | 30.3 nM | 27.1 nM |  | 
UUGCCUGCGUGUCGCCGGUUUGGACAGGAUAUCCACAUGAGGAUCACCCAUGUCUAACAAAAUACGGAGAAGGGUCCUAGCGGU |  |  | 39 nM | 6.55 nM
AAGCCCUGAGGAUAUCUCAUCUCGCACAUGAGGAUCACCCAUGUUCUUCUCUGGGUUUCGAGAGAAGGCAGGCCUC | 954 nM | 641 nM |  | 
GCGGCUAGUGCAGGAUAUCGGCGCGUGUAGUGCCGAGAAGGGCACAUGAGGAUCACCCAUGUGAUCAAUCACUGCUAAGGCCGC | 5.26 nM | 5.4 nM |  | 

Sequence | apparent Kd [1] | apparent Kd [2] | apparent Kd [3] | apparent Kd [4]
AAAAGGCUAGGAUAUACCAGUGGGUGUAAGAACUCAAAUUUACAUGAGGAUCACCCAUGUAGAAGGAGUAAAAU | 20.4 nM | 30.2 nM |  | 
GAUUCACAUGAGGAUCACCCAUGUCGUUUUAUGGGAGGAUAUACGUGGACCGUAGUCCGCGUAGAAGGCCUAAUUG |  |  | 102 nM | 30.4 nM
GGUUGGCGAGGAUAUACAUGAGGAUCACCCAUGUGGUCCUGCGAUAGAAUCGCCCUUUGUAGAAGGCGCGGGUC | 67 nM | 55.2 nM |  | 
AGUUUUGUACAUGAGGAUCACCCAUGUUAAUAUGUGGUAGUCAGAAGGCAUUGAUAGAGUUUUAAUGAGGAUAUGAAUAUUCUG |  |  | 31.8 nM | 32.3 nM
UUUAUUAGUUAGAAGGCUUGAUGAAUUACAAUGGACAUGAGGAUCACCCAUGUGUAUUCAUGUUAAGAGGAUAUAGUCAUAUAU |  |  | 30.2 nM | 20.2 nM
AAGUAUAGAGGAUAUAGUAGUUACAACAUGAGGAUCACCCAUGUUCUUCAUAACGUAGUUCUAGAAGGCUGAUAAA | 183 nM | 271 nM |  | 
UAGCAGUGCGGGUAGGAUAUGUAGGGUGGUACAUGAGGAUCACCCAUGUAUCCACCCUUCGACCGGCAGAAGGGCCUGUCACUGC |  |  | 22 nM | 22.6 nM
UAGAUGGGAGGAUAUACAUAGAUACAGAUUCAUGUAGUGCUACAUGAGGAUCACCCAUGUAGAAGGCCCGUCUU | 33 nM | 355 nM |  | 
CAGCGGCAAGGAUAUACAUGAGGAUCACCCAUGUGGUCCCGCUAUAGUAACUUAGCUUGUAGAAGGUGCAGCUA | 36.5 nM | 218 nM |  | 
CGUAGGAUCCAGAAGGCAUGAAACAUGAGGAUCACCCAUGUCAAAUACAUGAGGAUAUGGAUCCUACGAAAAGUGCGAAAGCAC |  |  | 3.95 nM | 3.84 nM
AAAAAGCGAGGAUAUACAUGAGGAUCACCCAUGUCAAAAGGUAAGACCGCAGAAAAAAGUAGAAGGCGCAAAAA | 63 nM | 137 nM |  | 
GUAGCAACAUGAGGAUCACCCAUGUAGGAUAUCGCUAUUGUAAUCAUGAAACAUGAUUACAAUAGCGAGAAGGACAUAUGCUAA | 8.33 nM | 10.7 nM |  | 
GCAGCGUAUGUAGGAUAUCGGUCAGUUUCUGAUCGAGAAGGACAUGAGGAUCACCCAUGUAAAUUACCGACAUUGUCGGGCUGC | 6.5 nM | 8.25 nM |  | 
GCACAUGAUACAGGAUAUGUUUUUUAAUUUAUUAUGAGUUAUAUAUUAUUUACAGAAGGGUAUACAUGAGGAUCACCCAUGUGC | 40.9 nM | 31.4 nM |  | 
GGAUGUCAAAGACAUCCUUAACGAACAUGAGGAUCACCCAUGUAGGAUAUGCUACUCAAAGAGUAGCAGAAGGACAUGUGCCUU | 34.5 nM | 270 nM |  | 
GUACUACAUGAGGAUCACCCAUGUACAAAGGUACGAGGAUAUGCAUGUACGAAAGUAUAUGCAGAAGGCGUAGUAC |  |  | 25.8 nM | 21.7 nM
AACGUGUCAGGAUAUGCUGCUCGUCACGAAAGUGAUGAGUAGCAGAAGGGACAUGAGGAUCACCCAUGUAAAGA | 153 nM | 101 nM |  | 
GCGCAAGCAUGAGGAUAUUUAUUAAAUAAUAAUAAAGAAGGCAUGUCAAAUGACAUGAGGAUCACCCAUGUUGGCAAAAUGCGC |  |  | 45.9 nM | 9.77 nM
